Test results reported in ChEMBL document CHEMBL4765448, “Multiple biological active 4-aminopyrazoles containing trifluoromethyl and their 4-nitroso-precursors: Synthesis and evaluation” (Eur J Med Chem, 2020).
≈ marks a conversion by molar mass, not a printed value. Calls of active or inactive are those of the source. The rule behind the calls is not given here.

Test system: Staphylococcus aureus
Assay: Antibacterial activity against Staphylococcus aureus
Assay type: functional
Conditions: not given
For `O=Nc1c(C(F)(F)F)n[nH]c1-c1cccs1`, the MIC was 15.6 µg/mL (≈ 63.1 µM). For `Cn1nc(C(F)(F)F)c(N=O)c1-c1cccs1`, the MIC was > 500 µg/mL.

Test system: Microsporum canis
Assay: Antifungal activity against Microsporum canis
Assay type: functional
Conditions: not given
Compound `O=Nc1c(C(F)(F)F)n[nH]c1-c1cccs1` has an MIC of 25 µg/mL (≈ 101 µM). For `Cn1nc(C(F)(F)F)c(N=O)c1-c1cccs1`, the MIC was 25 µg/mL (≈ 95.7 µM).

Test system: Shigella flexneri
Assay: Antibacterial activity against Shigella flexneri
Assay type: functional
Conditions: not given
In the case of `O=Nc1c(C(F)(F)F)n[nH]c1-c1cccs1`, the MIC is reported as 500 µg/mL (≈ 2020 µM). In the case of `Cn1nc(C(F)(F)F)c(N=O)c1-c1cccs1`, the MIC is reported as > 500 µg/mL.

Test system: Epidermophyton floccosum
Assay: Antifungal activity against Epidermophyton floccosum
Assay type: functional
Conditions: not given
`O=Nc1c(C(F)(F)F)n[nH]c1-c1cccs1` gave an MIC of 50 µg/mL (≈ 202 µM). In the case of `Cn1nc(C(F)(F)F)c(N=O)c1-c1cccs1`, the MIC is reported as 50 µg/mL (≈ 191 µM).

Test system: Streptococcus pyogenes
Assay: Antibacterial activity against Streptococcus pyogenes
Assay type: functional
Conditions: not given
`O=Nc1c(C(F)(F)F)n[nH]c1-c1cccs1` showed an MIC of 7.8 µg/mL (≈ 31.6 µM). With `Cn1nc(C(F)(F)F)c(N=O)c1-c1cccs1` the MIC was > 500 µg/mL.

Test system: not listed separately
Assay: Drug metabolism assessed as nitric oxide release in presence of rat plasma by Griess reagent based assay
Assay type: cell-free
Conditions: not given
For `Cn1nc(C(F)(F)F)c(N=O)c1-c1cccs1`, the Drug metabolism was “Metabolite detected”.

Test system: Rattus norvegicus
Assay: Analgesic activity in rat assessed as prolongation of latency period at 15 mg/kg, ip measured after 1 hr by hot-plate test relative to control
Assay type: functional
Conditions: not given
Procedure, shortened: (§1)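 Hot-plate test in rats. Compounds were given by intraperitoneal injection. Latency was read at 1 h and, for some compounds, also at 2 h after dosing. Results are expressed as % prolongation of the latent period versus vehicle-treated control. Significance was given as p-values.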
With `Cn1nc(C(F)(F)F)c(N=O)c1-c1cccs1` the Activity was 29.8%.

Test system: Erythrocyte
Assay: Antioxidant activity in human erythrocytes assessed as protection against AAPH-induced hemolysis at 400 uM preincubated for 20 mins followed by AAPH addition and measured after 2 hrs by spectrophotometric method relative to control
Assay type: functional
Conditions: time 140 min, 2.333 h
Procedure, shortened: (§2)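 Erythrocyte hemolysis assay with AAPH as the free-radical initiator, testing 50 and 400 µM. Results are expressed as relative protection of membranes against oxidative damage, each the mean of two independent experiments.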
With `O=Nc1c(C(F)(F)F)n[nH]c1-c1cccs1` the “fold change (FC)” value was 1.12.

Test system: Erythrocyte
Assay: Antioxidant activity in human erythrocytes assessed as protection against AAPH-induced hemolysis at 50 uM preincubated for 20 mins followed by AAPH addition and measured after 2 hrs by spectrophotometric method relative to control
Assay type: functional
Conditions: time 140 min, 2.333 h
Procedure, shortened: as §2
For `O=Nc1c(C(F)(F)F)n[nH]c1-c1cccs1`, the “fold change (FC)” value was 1.18.

Test system: Mycobacterium tuberculosis
Assay: Antitubercular activity against Mycobacterium tuberculosis H37Rv
Assay type: functional
Conditions: not given
Procedure, shortened: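 Mycobacterium tuberculosis strain H37Rv; minimum inhibitory concentration (MIC) taken as the lowest level needed to inhibit bacterial growth; isoniazid and pyrazinamide served as reference drugs.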
Compound `O=Nc1c(C(F)(F)F)n[nH]c1-c1cccs1` has an MIC of 3.1 µg/mL (≈ 12.5 µM). `Cn1nc(C(F)(F)F)c(N=O)c1-c1cccs1` showed an MIC of 12.5 µg/mL (≈ 47.9 µM).

Test system: Rattus norvegicus
Assay: Antiinflammatory activity in rat model of carrageenan-induced paw edema assessed as inhibition of hind paw swelling at 15 mg/kg, ip measured after 5 hrs
Assay type: functional, organism-based
Conditions: not given
With `O=Nc1c(C(F)(F)F)n[nH]c1-c1cccs1` the Activity was “Active”. In the case of `Cn1nc(C(F)(F)F)c(N=O)c1-c1cccs1`, the Activity is reported as “Active”.

Test system: Staphylococcus aureus
Assay: Antibacterial activity against methicillin resistant Staphylococcus aureus
Assay type: functional
Conditions: not given
In the case of `O=Nc1c(C(F)(F)F)n[nH]c1-c1cccs1`, the MIC is reported as 62.5 µg/mL (≈ 253 µM).

Test system: Nannizzia gypsea
Assay: Antifungal activity against Trichophyton gypseum
Assay type: functional
Conditions: not given
`O=Nc1c(C(F)(F)F)n[nH]c1-c1cccs1` showed an MIC of 50 µg/mL (≈ 202 µM). Work on `Cn1nc(C(F)(F)F)c(N=O)c1-c1cccs1` yielded an MIC of 50 µg/mL (≈ 191 µM).

Test system: not listed separately
Assay: Antioxidant activity assessed as AAPH scavenging activity by measuring residual fluorescence at 10 uM measured at 1 min interval for 30 mins by ORAC fluorescein assay relative to control
Assay type: functional
Conditions: not given
Procedure, shortened: (§3)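 ORAC-FL assay with fluorescein as the probe and AAPH as the peroxyl radical generator. The loss of fluorescence over time was followed, and the result is given as % fluorescence restored at 10 and 50 µM. Each value is the mean of two independent experiments.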
For `O=Nc1c(C(F)(F)F)n[nH]c1-c1cccs1`, the Activity was -56.2%.

Test system: Pseudomonas aeruginosa
Assay: Antibacterial activity against Pseudomonas aeruginosa
Assay type: functional
Conditions: not given
For `O=Nc1c(C(F)(F)F)n[nH]c1-c1cccs1`, the MIC was > 500 µg/mL. In the case of `Cn1nc(C(F)(F)F)c(N=O)c1-c1cccs1`, the MIC is reported as > 500 µg/mL.

Test system: Escherichia coli
Assay: Antibacterial activity against Escherichia coli
Assay type: functional
Conditions: not given
With `O=Nc1c(C(F)(F)F)n[nH]c1-c1cccs1` the MIC was 250 µg/mL (≈ 1010 µM). `Cn1nc(C(F)(F)F)c(N=O)c1-c1cccs1` gave an MIC of 500 µg/mL (≈ 1910 µM).

Test system: not listed separately
Assay: Drug metabolism assessed as nitric oxide release in absence of rat plasma by Griess reagent based assay
Assay type: cell-free
Conditions: not given
For `O=Nc1c(C(F)(F)F)n[nH]c1-c1cccs1`, the Drug metabolism was “Metabolite not detected”. For `Cn1nc(C(F)(F)F)c(N=O)c1-c1cccs1`, the Drug metabolism was “Metabolite not detected”.

Test system: Rattus norvegicus
Assay: Analgesic activity in rat assessed as prolongation of latency period at 15 mg/kg, ip measured after 2 hrs by hot-plate test relative to control
Assay type: functional
Conditions: not given
Procedure, shortened: as §1
Work on `Cn1nc(C(F)(F)F)c(N=O)c1-c1cccs1` yielded an Activity of 43.8%.

Test system: Serratia marcescens
Assay: Antibacterial activity against Serratia marcescens
Assay type: functional
Conditions: not given
With `O=Nc1c(C(F)(F)F)n[nH]c1-c1cccs1` the MIC was 250 µg/mL (≈ 1010 µM). In the case of `Cn1nc(C(F)(F)F)c(N=O)c1-c1cccs1`, the MIC is reported as > 500 µg/mL.

Test system: Trichophyton rubrum
Assay: Antifungal activity against Trichophyton rubrum
Assay type: functional
Conditions: not given
In the case of `O=Nc1c(C(F)(F)F)n[nH]c1-c1cccs1`, the MIC is reported as 12.5 µg/mL (≈ 50.6 µM). `Cn1nc(C(F)(F)F)c(N=O)c1-c1cccs1` showed an MIC of 12.5 µg/mL (≈ 47.9 µM).

Test system: not listed separately
Assay: Antioxidant activity assessed as AAPH scavenging activity by measuring residual fluorescence at 50 uM measured at 1 min interval for 30 mins by ORAC fluorescein assay relative to control
Assay type: functional
Conditions: not given
Procedure, shortened: as §3
In the case of `O=Nc1c(C(F)(F)F)n[nH]c1-c1cccs1`, the Activity is reported as -98.7%.

Test system: Trichophyton tonsurans
Assay: Antifungal activity against Trichophyton tonsurans
Assay type: functional
Conditions: not given
Compound `O=Nc1c(C(F)(F)F)n[nH]c1-c1cccs1` has an MIC of 50 µg/mL (≈ 202 µM). Work on `Cn1nc(C(F)(F)F)c(N=O)c1-c1cccs1` yielded an MIC of 50 µg/mL (≈ 191 µM).

Test system: not listed separately
Assay: Antioxidant activity assessed as trolox equivalent of ABTS radical scavenging activity measured after 1 hr by UV-vis spectrophotometric method
Assay type: functional
Conditions: not given
Procedure, shortened: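 ABTS cation-radical decolorization was read spectrophotometrically as the fall in absorbance after 1 h. Trolox was the reference. TEAC was taken as the ratio of concentration-response slopes, test/Trolox, and IC50 was also derived. Data are mean ± SEM, n = 3.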
For `O=Nc1c(C(F)(F)F)n[nH]c1-c1cccs1`, the Activity was 0.02 equiv.

Test system: Klebsiella pneumoniae
Assay: Antibacterial activity against Klebsiella pneumoniae
Assay type: functional
Conditions: not given
`O=Nc1c(C(F)(F)F)n[nH]c1-c1cccs1` showed an MIC of 500 µg/mL (≈ 2020 µM). In the case of `Cn1nc(C(F)(F)F)c(N=O)c1-c1cccs1`, the MIC is reported as > 500 µg/mL.

Test system: Proteus vulgaris
Assay: Antibacterial activity against Proteus vulgaris
Assay type: functional
Conditions: not given
`O=Nc1c(C(F)(F)F)n[nH]c1-c1cccs1` gave an MIC of 31.2 µg/mL (≈ 126 µM). With `Cn1nc(C(F)(F)F)c(N=O)c1-c1cccs1` the MIC was > 500 µg/mL.

Test system: Candida albicans
Assay: Antifungal activity against Candida albicans
Assay type: functional
Conditions: not given
With `O=Nc1c(C(F)(F)F)n[nH]c1-c1cccs1` the MIC was 50 µg/mL (≈ 202 µM). Compound `Cn1nc(C(F)(F)F)c(N=O)c1-c1cccs1` has an MIC of 25 µg/mL (≈ 95.7 µM).

Test system: Neisseria gonorrhoeae
Assay: Antibacterial activity against Neisseria gonorrhoeae
Assay type: functional
Conditions: not given
`O=Nc1c(C(F)(F)F)n[nH]c1-c1cccs1` showed an MIC of 62.5 µg/mL (≈ 253 µM). For `Cn1nc(C(F)(F)F)c(N=O)c1-c1cccs1`, the MIC was 500 µg/mL (≈ 1910 µM).

Test system: Trichophyton interdigitale
Assay: Antifungal activity against Trichophyton mentagrophytes var. interdigitale
Assay type: functional
Conditions: not given
Compound `O=Nc1c(C(F)(F)F)n[nH]c1-c1cccs1` has an MIC of 50 µg/mL (≈ 202 µM). For `Cn1nc(C(F)(F)F)c(N=O)c1-c1cccs1`, the MIC was 25 µg/mL (≈ 95.7 µM).

Test system: not listed separately
Assay: Acute toxicity in mouse at 75 mg/kg, ip administered as single dose
Assay type: organism-based
Conditions: in vivo
Procedure, shortened: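 Mice, single intraperitoneal dose, following OECD Guideline for testing of chemicals; three mice per dose level; doses tested 10–300 mg/kg. Read-out is the number of survivors out of 3, used to estimate the expected LD50 range.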
For `O=Nc1c(C(F)(F)F)n[nH]c1-c1cccs1`, the Activity was “Toxic”.

Test system: Citrobacter braakii
Assay: Antibacterial activity against Citrobacter braakii
Assay type: functional
Conditions: not given
Compound `O=Nc1c(C(F)(F)F)n[nH]c1-c1cccs1` has an MIC of 250 µg/mL (≈ 1010 µM). In the case of `Cn1nc(C(F)(F)F)c(N=O)c1-c1cccs1`, the MIC is reported as > 500 µg/mL.
